A selection: hits, their analogues and other compounds. The true share with any hit is near 2.6%.
Rce1 inh – yeast Rce1p protease inhibitors, primary screen, biochemical, fluorescence, cell-free homogeneous. yeast membranes, quenched prenylated peptide cleavage fluorescence. CAAX prenyl protease 2 (Saccharomyces cerevisiae (strain ATCC 204508 / S288c)), Q03530. 290,000 compounds, 0.27% hits. calls only;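 active = fall in fluorescence gain of 50% or more versus controls, with final raw signal at or below 3038400; inconclusive = same 50% fall but final raw signal above 3038400; inactive = fall in fluorescence gain under 50%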;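 also: plate controls were neutral control wells for no effect and wells lacking membranes for full effect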
Target sequence (Q03530 whole entry, looked up): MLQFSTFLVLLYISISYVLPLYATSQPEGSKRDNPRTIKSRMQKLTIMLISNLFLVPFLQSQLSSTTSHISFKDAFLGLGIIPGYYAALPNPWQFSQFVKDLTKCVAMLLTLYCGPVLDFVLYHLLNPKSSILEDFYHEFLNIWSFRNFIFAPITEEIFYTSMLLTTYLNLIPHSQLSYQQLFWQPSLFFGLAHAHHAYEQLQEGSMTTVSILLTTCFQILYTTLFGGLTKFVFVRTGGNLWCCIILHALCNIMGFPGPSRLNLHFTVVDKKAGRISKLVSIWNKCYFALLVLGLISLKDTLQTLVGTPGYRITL
TAAR1 antag – human TAAR1 antagonists, primary screen, Fluo-8 calcium fluorescence, CHO RD-HGA16 cells; antagonist; Trace amine-associated receptor 1 (Homo sapiens), Q96RJ0; 360,000 compounds, 1.5% hits; inhibition, % at 3 µM;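 active = inhibition above a per-plate cutoff, the mean inhibition of test compounds on that plate plus 3 SD, cut at about 49% in these data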;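 also: 0% = DMSO plus EC80 beta-PEA response and 100% = DMSO alone without agonist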
Target sequence (Q96RJ0 whole entry, looked up): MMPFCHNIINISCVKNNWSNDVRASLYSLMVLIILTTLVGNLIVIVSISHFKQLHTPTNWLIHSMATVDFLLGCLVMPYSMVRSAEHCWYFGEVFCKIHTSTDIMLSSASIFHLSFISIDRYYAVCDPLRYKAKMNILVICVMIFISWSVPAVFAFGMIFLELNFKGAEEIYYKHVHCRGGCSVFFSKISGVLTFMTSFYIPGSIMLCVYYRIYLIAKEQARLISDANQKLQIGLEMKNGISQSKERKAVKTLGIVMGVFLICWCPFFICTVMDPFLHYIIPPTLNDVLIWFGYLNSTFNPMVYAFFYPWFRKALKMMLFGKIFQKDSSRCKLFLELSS
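Assay system: CHO-derived RD-HGA16 cells stably expressing human TAAR1 plus Gα16. Timing: 140 s kinetic read after compound, 140 s after agonist. Technique: kinetic Fluo-8 calcium fluorescence measurement. Measure: % inhibition of agonist calcium response.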
Platelet DG rel – inhibitors of platelet dense granule secretion, primary screen, cell-based, MLPCN, human platelets; human platelet-rich plasma, SFLLRN dense granule ATP release, luminescence; inhibition, %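 (compounds screened at 7.5 µM in platelet-rich plasma)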; 300,000 compounds, 0.22% hits; AID 1663, 2009;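 active = mean replicate score, as percent of positive control, at or above 50; inconclusive = mean below 50 but at least one replicate at or above 50; inactive = mean and every replicate below 50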
VLA-4 inh – inhibition in human VLA-4 binding assay, primary screen, VLA-4 allosteric modulator project, MLPCN library, flow cytometry, VLA-4 expressing cells; ligand binding flow cytometry; inhibition, % (about 7 µM as worked out from the volumes in the protocol); 330,000 compounds, 0.2% hits; AID 2557, 2010; in the data active = inhibition above about 50%
TAAR1 ag – human TAAR1 agonists, primary screen, Fluo-8 calcium fluorescence, CHO RD-HGA16 cells; Trace amine-associated receptor 1 (Homo sapiens), Q96RJ0; 360,000 compounds, 0.99% hits; activation, % at 3 µM; vehicle wells 0%, saturating PEA agonist 100%;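 active = activation above the mean activation of all test compounds in the run plus 3 SD, cut at about 38% in these data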
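System: CHO-derived RD-HGA16 cells with stable Gα16 and human TAAR1 / Times: 17-24 h plating, Fluo-8 75 min 37 °C, 30 min RT / Technique: calcium-sensitive Fluo-8 signal, excitation 470-495, emission 515-575 nm / Measure: % activation relative to PEA EC100 response / Benchmarks: DMSO and PEA EC100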
TAAR1 nonsel count – nonselective antagonists in TAAR1 counter-screen cells, counter-screen for hTAAR1 antagonist project, cell-based, fluorescence, calcium; inhibition, % at 3 µM; counterscreen cell line, antagonist mode; 2,400 compounds, 77% hits; shares compounds with TAAR1 antag; in the data active = inhibition above about 22%;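 also: CHO-Ga16 host cells stimulated with ATP at an EC80 level; 0% = agonist EC80 plus vehicle and 100% = vehicle without agonist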
TAAR1 ant conf – human TAAR1 antagonists, retest of hits, confirmation, cell-based, fluorescence. shares compounds with TAAR1 antag. 2,400 compounds, 40% hits. inhibition, % at 3 µM. TAAR1-expressing cells, fluorescence antagonist read-out; in the data active = inhibition above about 49%;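 also: CHO-Ga16 host cells challenged with agonist PEA near its EC80; 0% = agonist at EC80 plus vehicle and 100% = vehicle with no agonist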
Ga16 nonsel ag – calcium activation in Ga16-expressing cells, counter-screen for TAAR1 antagonist project, cell-based, fluorescence. shares compounds with TAAR1 antag. agonist counterscreen. activation, % at 3 µM. 2,400 compounds, 18% hits. AID 651953, 2012; in the data active = activation above about 12%;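 also: 0% = vehicle wells and 100% = saturating stimulus response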
TAAR1 ag count – TAAR1 activation by candidate antagonists – cell-based, fluorescence, counter-screen for TAAR1 antagonist project | shares compounds with TAAR1 antag | hTAAR1 cell line, agonist mode | activation, % at 3 µM | 2,400 compounds, 2% hits; in the data active = activation above about 37%;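 also: CHO cells stably expressing TAAR1 with calcium dye readout; 0% = DMSO vehicle and 100% = full agonist response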
Starred values were filed as active, the others as inactive; i = inactive; ? = inconclusive; . = no result shown; + = active, no number.

SMILES | Rce1 inh | TAAR1 antag | Platelet DG rel | VLA-4 inh | TAAR1 ag | TAAR1 nonsel count | TAAR1 ant conf | Ga16 nonsel ag | TAAR1 ag count
Cc1ccc(NC(=O)CC2S/C(=N/c3nccs3)N(C)C2=O)cc1C (stereo not drawn) | i | 55* | . | 12 | 26 | 31* | 50* | 11 | 13
O=C(CCC1CCCCC1)Nc1ccc(C(=O)c2ccncc2)cc1 | i | 66* | -3 | 5 | 7 | 36* | 56* | 11 | 11
Cn1nc(C(=O)NCc2ccc(F)cc2)c2c1-c1ccccc1S(=O)(=O)C2 | i | 13 | 0 | 17 | 2 | . | . | . | .
O=C(Nc1cccnc1)c1ccc(COc2ccccc2Br)cc1 | i | 79* | -1 | 13 | 9 | 15 | 60* | 6 | 9
O=c1[nH][nH]c(=O)c2c1[nH]c(=S)n2Cc1ccccc1 | . | -11 | . | . | 1 | . | . | . | .
Cc1ccc(OCC(=O)Nc2sc3c(c2C#N)CCC3)cc1 | i | 51* | 5 | 14 | 0 | 0 | -7 | -1 | 0
COC(=O)c1nccnc1N | . | 103* | . | . | -2 | 3 | 1 | 1 | 3
Cc1cccc(/C=C/C(=O)c2cc(Br)ccc(=O)c2O)c1 | i | 51* | 8 | 16 | 35 | 36* | 27 | 14* | 17
COCCn1nnnc1CN(Cc1cccnc1)Cc1cc2cc(OC)ccc2[nH]c1=O | i | -1 | -10 | . | 4 | . | . | . | .
O=C1CCCCC1C(O)(C(=O)c1ccccc1)c1ccccc1 (stereo not drawn) | . | -12 | . | . | -1 | . | . | . | .
COc1ccc(NC(=O)c2sc3ncnc(N4CCN(c5ccccn5)CC4)c3c2C)cc1Cl | i | 80* | 2 | 6 | 12 | 48* | 55* | 13* | 13
COc1ccc(NC(=O)CC2C(=O)N(C)C(=S)N2CCc2ccccc2)cc1 (stereo not drawn) | i | 25 | 1 | 9 | 22 | . | . | . | .
C[C@H]1COC(=O)[C@H](NC(=O)OCC2c3ccccc3-c3ccccc32)C/C=C\C[C@H](CC(=O)N(CCO)Cc2ccccc2)C(=O)N1 | . | 0 | . | 29 | 9 | . | . | . | .
CC(=O)CCc1ccc(OCC(=O)Nc2cccc(S(=O)(=O)N(C)c3ccccc3)c2)cc1 | . | 74* | . | . | 10 | 35* | 52* | 11 | 8
O=C(N=Nc1c(O)n(Cc2ccccc2)c2ccccc12)c1ccc(O)cc1 | i | 51* | 7 | -11 | 3 | 21 | 32 | 3 | -3
O=C(NC1CCCc2c1cnn2-c1ccc(F)cc1F)c1ccccc1N1CCOCC1 (stereo not drawn) | i | -6 | 8 | 5 | -2 | . | . | . | .
CCOc1cc(/C=N/NC(=O)C(O)(c2ccccc2)c2ccccc2)ccc1OC(=O)c1ccco1 | i | 80* | 8 | -2 | 14 | 33* | 56* | 8 | 7
COc1cc(C2CC(=O)c3c([nH]c(C(=O)OCCOC(C)C)c3C)C2)cc(OC)c1OC (stereo not drawn) | i | 64* | 0 | -1 | 9 | 35* | 45 | 12* | 13
CC(C)(C)c1ccc(C(=O)N2CCC(=O)N([C@H](COCc3ccccc3)Cc3ccccc3)CC2)cc1 | . | 71* | . | . | 8 | 27* | 50* | 8 | 9
O=[N+]([O-])c1ccc(-c2c(-c3ccccc3)ncc3ccc(F)cc23)cc1 | . | 74* | . | 15 | 0 | 19 | 66* | -1 | -2
O=C(NCc1cccc(C(F)(F)F)c1)c1csc([C@@H]2O[C@H](CO)[C@H](O)[C@H](O)[C@H]2O)n1 | . | -23 | . | . | 2 | . | . | . | .
CC(C)C[C@@H](CO)N1CCN(CCCc2ccccc2)CCC1=O | i | 1 | 1 | -9 | 3 | . | . | . | .
Cc1ccc([C@H]2C[C@@H](n3cc(C4CC4)nn3)[C@H](O)CN2C(=O)C2CCCCC2)cc1 | . | 2 | . | . | 0 | . | . | . | .
Nc1nc2ncccc2cc1C(=O)NCCc1cccs1 | . | 6 | . | . | 8 | . | . | . | .
O=S(=O)(/N=C(/NC(=S)Nc1ccccc1)c1ccccc1)c1ccc(Cl)cc1 | i | 12 | 6 | 13 | 4 | . | . | . | .
SMILES | Rce1 inh | TAAR1 antag | Platelet DG rel | VLA-4 inh | TAAR1 ag | TAAR1 nonsel count | TAAR1 ant conf | Ga16 nonsel ag | TAAR1 ag count
COc1ccc(C2=NOC(C(=O)NCc3ccccn3)C2)cc1 (stereo not drawn) | . | 8 | -2 | 10 | 1 | . | . | . | .
COc1cc(C#N)ccc1OCC(=O)Nc1cccc(S(=O)(=O)N(C)c2ccccc2)c1 | . | 74* | . | . | 12 | 36* | 49* | 10 | 7
CCOC(=O)N1CCN(CC(O)COc2c(C)cccc2C)CC1 (stereo not drawn) | i | -16 | 0 | 18 | 1 | . | . | . | .
CCOC(=O)C1=C(COC(=O)/C=C/c2cccc(Br)c2)NC(=O)NC1C (stereo not drawn) | . | 59* | . | -20 | 24 | 10 | 37 | 10 | 11
CC(=O)OC[C@@H]1CN(Cc2ccccc2)C[C@H](n2cnc3c(N4CCN(c5ccccc5)CC4)ncnc32)O1 | . | 26 | . | . | -1 | . | . | . | .
CSc1ncnc2c1ncn2CCCNCC(c1ccccc1)c1ccccc1 | . | 3 | . | . | 8 | . | . | . | .
CCCCc1nc(NCCNC(=O)c2ccccc2)c(C#N)c2c1CSC(C)(C)C2 | i | 68* | -6 | 3 | 15 | 30* | 52* | 7 | 6
CCCNC(=O)C1(C)CCN(C(=O)c2ccc3ccccc3c2)C1 (stereo not drawn) | . | -14 | . | . | 4 | . | . | . | .
CC(=O)c1ccccc1OCc1ccc(S(=O)(=O)Cc2ccccc2)cc1 | i | 74* | 12 | 0 | 12 | 30* | 42 | 9 | 15

Source: PubChem
